In ChEMBL document CHEMBL4387752, “Identification of substituted benzothiazole sulfones as potent and selective inhibitors of endothelial lipase” (Bioorg Med Chem Lett, 2019):

Experiments:
[1] = Metabolic stability in Balb/c mouse liver microsomes assessed as parent compound remaining at 0.5 uM measured after 10 mins; assay type: ADME, Microsome; conditions: read-out: Stability
Method in brief: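 Test compound at 0.5 μM was incubated for 10 min with mouse liver microsomes. The read-out is the percentage of parent remaining.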

Endothelial lipase [2] = target: T1, Endothelial lipase (Homo sapiens, UniProt Q9Y5X9); experiment: Inhibition of human endothelial lipase derived from human HT1080 cell conditioned media using PED-A1 as substrate incubated for 20 mins and measured every 20 secs for 10 mins by FRET assay
T1 sequence (Q9Y5X9 whole entry): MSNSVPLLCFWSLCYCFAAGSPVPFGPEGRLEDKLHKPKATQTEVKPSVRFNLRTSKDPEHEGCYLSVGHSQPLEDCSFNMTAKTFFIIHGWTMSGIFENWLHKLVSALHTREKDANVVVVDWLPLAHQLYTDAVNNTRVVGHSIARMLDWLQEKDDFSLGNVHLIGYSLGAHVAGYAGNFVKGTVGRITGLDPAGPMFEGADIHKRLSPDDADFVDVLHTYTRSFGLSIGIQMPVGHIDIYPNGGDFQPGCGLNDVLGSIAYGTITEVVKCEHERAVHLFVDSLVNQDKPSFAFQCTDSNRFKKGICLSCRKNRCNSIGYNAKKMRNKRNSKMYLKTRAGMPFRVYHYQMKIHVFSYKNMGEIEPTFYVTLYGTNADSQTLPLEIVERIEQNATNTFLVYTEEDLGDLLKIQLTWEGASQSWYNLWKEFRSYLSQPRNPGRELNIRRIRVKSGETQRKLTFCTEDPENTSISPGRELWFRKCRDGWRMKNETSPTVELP
Method in brief: (§1)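 IC50s were calculated from mean inhibition values of duplicate determinations.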

[3] = target: T2, Hepatic triacylglycerol lipase (Homo sapiens, UniProt P11150); experiment: Inhibition of human hepatic lipase expressed in African green monkey COS7 cells using PED-A1 as substrate incubated for 20 mins and measured every 20 secs for 10 mins by FRET assay; assay type: cell-based; method in brief: as §1
T2 sequence (P11150 whole entry): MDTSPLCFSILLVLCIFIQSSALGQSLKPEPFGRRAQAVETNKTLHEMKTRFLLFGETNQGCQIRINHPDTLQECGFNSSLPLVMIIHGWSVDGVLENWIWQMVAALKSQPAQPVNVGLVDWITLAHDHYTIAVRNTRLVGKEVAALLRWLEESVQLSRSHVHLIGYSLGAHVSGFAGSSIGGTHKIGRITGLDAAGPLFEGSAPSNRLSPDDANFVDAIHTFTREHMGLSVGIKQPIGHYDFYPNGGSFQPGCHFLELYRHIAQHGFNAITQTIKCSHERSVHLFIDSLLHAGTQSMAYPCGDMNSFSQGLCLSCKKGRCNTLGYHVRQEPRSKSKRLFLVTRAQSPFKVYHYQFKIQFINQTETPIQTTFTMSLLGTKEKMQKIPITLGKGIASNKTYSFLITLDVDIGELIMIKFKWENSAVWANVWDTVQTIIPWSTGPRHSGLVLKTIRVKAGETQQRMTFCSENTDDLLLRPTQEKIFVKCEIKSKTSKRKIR

[4] = Permeability of compound at pH 7.4 by PAMPA; assay type: ADME; conditions: read-out: permeability
Method in brief: (§2)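 Permeability was measured by parallel artificial membrane permeability assay (PAMPA) at pH 5.5 and pH 7.4. Values are reported in nm/s.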

Endothelial lipase [5] = target: T3, Endothelial lipase (Mus musculus, UniProt Q9WVG5); experiment: Inhibition of mouse endothelial lipase expressed in HEK293F cells using D31-POPC-HDL as substrate incubated for 2 hrs in presence of mouse plasma by LC/MS analysis
T3 sequence (Q9WVG5 whole entry): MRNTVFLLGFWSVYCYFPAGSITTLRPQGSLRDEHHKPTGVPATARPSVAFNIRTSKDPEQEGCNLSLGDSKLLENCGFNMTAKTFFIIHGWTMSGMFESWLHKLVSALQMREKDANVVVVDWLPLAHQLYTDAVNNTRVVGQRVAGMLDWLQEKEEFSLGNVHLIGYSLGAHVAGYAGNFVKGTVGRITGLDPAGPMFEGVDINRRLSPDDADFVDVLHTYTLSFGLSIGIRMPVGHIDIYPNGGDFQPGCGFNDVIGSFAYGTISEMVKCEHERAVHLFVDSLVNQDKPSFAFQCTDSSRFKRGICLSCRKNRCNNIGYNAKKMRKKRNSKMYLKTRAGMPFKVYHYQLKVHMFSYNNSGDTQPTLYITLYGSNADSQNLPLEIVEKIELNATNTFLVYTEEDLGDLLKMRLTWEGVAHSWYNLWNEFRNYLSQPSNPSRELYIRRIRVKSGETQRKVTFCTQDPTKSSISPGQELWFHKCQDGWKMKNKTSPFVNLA
Method in brief: (§3)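 IC50 values were derived from the means of duplicate inhibition measurements.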

[6] = Plasma concentration in Balb/c mouse at 10 mg/kg, po measured after 24 hrs; assay type: ADME, organism-based
Method in brief: (§4)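 Oral PK in fasted male balb/c mice. Dosing vehicle was ethanol/PEG 400/water (10:60:30).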

[7] = Cmax in Balb/c mouse at 10 mg/kg, po; assay type: ADME, organism-based; set-up: dose 10 mg/kg, route oral; conditions: in vivo; method in brief: as §4
[8] = Tmax in Balb/c mouse at 10 mg/kg, po; assay type: ADME, organism-based; conditions: in vivo; method in brief: as §4
[9] = Total AUC in Balb/c mouse at 10 mg/kg, po measured after 24 hrs; assay type: ADME, organism-based; set-up: dose 10 mg/kg, time AUCmax, route oral; conditions: in vivo; method in brief: as §4
[10] = Permeability of compound at pH 5.5 by PAMPA; assay type: ADME; conditions: read-out: permeability; method in brief: as §2
[11] = Plasma concentration in Balb/c mouse at 10 mg/kg, po measured after 7 hrs; assay type: ADME, organism-based; method in brief: as §4
Homo sapiens = species: Homo sapiens; experiment: Selectivity index, ratio of IC50 for inhibition of human hepatic lipase expressed in African green monkey COS7 cells to IC50 for inhibition of human endothelial lipase derived from human HT1080 cell conditioned media; assay type: cell-based
Endothelial lipase [12] = target: T1, Endothelial lipase; experiment: Inhibition of human endothelial lipase using D31-POPC-HDL as substrate incubated for 2 hrs in presence of human serum by LC/MS analysis; method in brief: as §3

| remaining at 10 min, 0.5 µM [1] [%] | IC50 (Endothelial lipase [2]) [nM] | IC50 [3] [nM] | Papp [4] [×10⁻⁶ cm/s] | IC50 (Endothelial lipase [5]) [nM] | concentration at 24 h [6] [nM] | Cmax [7] [nM] | Tmax [8] [h] | AUC at 24 h [9] [µM·h] | Papp [10] [×10⁻⁶ cm/s] | concentration at 7 h [11] [nM] | IC50 (Endothelial lipase [12]) [nM] | Compound | Ratio IC50 (Homo sapiens) |
| --- | --- | --- | --- | --- | --- | --- | --- | --- | --- | --- | --- | --- | --- |
| 100 | 10 | 280 | 1.3 | 320 | 5 | 36 | 2.6 | 0.16 | 1.2 | 8 | – | CS(=O)(=O)C(C(=O)NCCS(N)(=O)=O)c1nc2ccc(-c3ccc(C(=O)N4CCOCC4)cc3)cc2s1 (stereo unspecified) | – |
| – | 25 | 7 | – | 94 | – | – | – | – | – | – | 65 | O=C(CNC(=O)C(c1nc2ccc(-c3ccc(F)nc3)cc2s1)S(=O)(=O)Cc1ccccc1)NC1CC1 (stereo unspecified) | 0.3 |
